Results collected from several papers.
Protocols differ between the studies behind these lines.
Target: MAP kinase-activated protein kinase 3 (MAPKAPK3, Homo sapiens, UniProt Q16644)

SMILES | test | conditions | quantity | result
COc1cccc2c(NCc3ccccc3)nc(-n3c(N)nc4ccccc43)nc12 | target engagement in cells, inhibitor, chemoproteomics | 20 mM | inhibition | -7.4%
O=C1Nc2ccc(Cl)cc2C1=Cc1cc(Cl)c(O)c(Cl)c1 | cell-free assay | 0.5 µM | remaining signal | 88.4%
COc1cc2ncnc(Nc3ccc(Oc4ccccc4)c(C)c3C)c2cc1OC | enzyme activity, inhibitor | 1 µM | inhibition | -14%
Cc1ccc(NC(=O)c2ccc(C)c(C(F)(F)F)c2)cc1C#Cc1nn(C2CCC(O)CC2)c2ncnc(N)c12 (stereo not shown) | cell-free assay | 10 µM | remaining signal | 96%
CNC(=O)c1cc(Oc2ccc(NC(=O)Nc3ccc(Cl)c(C(F)(F)F)c3)cc2)ccn1 | enzyme activity, inhibitor | 0.3 µM | inhibition | -3%
O=C(Nc1cnn(-c2csc(C(=O)NC3COC3)c2)c1)Nc1c(F)cccc1Cl | enzyme activity, inhibitor | 5 µM | remaining activity | 95.6%
Oc1cccc(-c2nc(N3CCOCC3)c3oc4ncccc4c3n2)c1 | enzyme activity, inhibitor | 10 µM | remaining activity | 100%
Cc1ccc(Nc2nccc(N(C)c3ccc4c(C)n(C)nc4c3)n2)cc1S(N)(=O)=O | enzyme activity, inhibitor | 0.3 µM | inhibition | -8%
CC(C)(C)c1nc2c(s1)c1nc(N)ncc1c1ccc(NS(=O)(=O)c3c(F)cccc3F)c(F)c12 | enzyme activity, inhibitor, radiometric | 1 µM | remaining activity | 93%
CN1CC(Oc2cnc(C#N)cc2-c2ccn3nc(NC(=O)C4CC4)cc3c2)C1 | enzyme activity, inhibitor | 1 µM | inhibition | -1%
CCCOc1ccc(OC)c(F)c1C(=O)c1ccc(C(=O)N[C@@H]2CNC[C@H]2NC(=O)c2ccc3[nH]ncc3c2)cc1 | enzyme activity, inhibitor | 10 µM | remaining activity | 68%
c1ccc(CNc2nc(N3CCOc4ccccc43)nc3c2CCCC3)cc1 | target engagement in cells, inhibitor, chemoproteomics | 20 mM | inhibition | -11.1%
CCN(CC)c1ccc(C2=NNC(=O)CC2C)cc1[N+](=O)[O-] (stereo not shown) | enzyme activity, inhibitor | 10 µM | remaining activity | 100%
FC(F)(F)Oc1cccc(-c2cnc3ccc(-c4ccncc4)nn23)c1 | enzyme activity, inhibitor, radiometric | 5 µM | activity vs control | 97%
COc1cc(Nc2cnc(C#N)c(O[C@H](C)CN(C)C)n2)ncc1-c1cnn(C)c1 | enzyme activity, inhibitor, radiometric | 10 µM | remaining activity | 80%
COc1cc(/C=C/C(=O)CC(=O)/C=C/c2ccc(O)c(OC)c2)ccc1O | enzyme activity, inhibitor | 1 µM | activity vs control | 76%
N#CCCc1ccc2c(c1)-c1[nH]c3ccc([N+](=O)[O-])cc3c1CC(=O)N2 | cell-free assay | 0.5 µM | remaining signal | 96.8%
Cc1cc(NC(=O)c2cccc3cc(-c4cccc5[nH]nc(N)c45)ccc23)ccc1F | enzyme activity, inhibitor | 0.1 µM | activity vs control | 96%
CCN(CC)CCNC(=O)c1c(C)[nH]c(/C=C2\C(=O)Nc3ccc(F)cc32)c1C | enzyme activity, inhibitor | 10 µM | inhibition | 6%
